Measured values taken from ChEMBL document CHEMBL1938334, “Quinoline tricyclic derivatives. Design, synthesis and evaluation of the antiviral activity of three new classes of RNA-dependent RNA polymerase inhibitors” (Bioorg Med Chem, 2011).
pEC50, pIC50: −log10 of the molar value.

Columns and labels:
[1] = Cytotoxicity against human GS4.1 cells; assay type: cell-based
Method in brief: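 Huh-7 cells carrying HCV genotype 1b subgenomic replicon, grown in D-MEM/10% FBS with 0.5 mg/mL G418. Seeded at 7.5×10^3 cells/well with two-fold serial dilutions (top 75 μM), incubated 72 h at 37 °C. Viability by MTS-type Cell Titer 96 Aqueous One reagent; CC50 from % cytotoxicity versus concentration curves.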

Human alphaherpesvirus 1 = assay: Antiviral activity against Human herpesvirus 1 strain KOS infected in african green monkey Vero 76 cells assessed as reduction of virus-induced plaque formation after 3 days using crystal violet staining; assay type: functional, organism-based; settings: Human alphaherpesvirus 1, KOS, 72 h
[2] = tested on: Vesicular stomatitis Indiana virus; assay: Antiviral activity against clinical isolate Vesicular stomatitis Indiana virus infected in african green monkey Vero 76 cells assessed as reduction of virus-induced plaque formation after 2 days using crystal violet staining; assay type: functional, organism-based; settings: 48 h
Reovirus sp. = assay: Antiviral activity against Reovirus type-1 3651 infected in hamster BHK21 cells assessed as inhibition of virus-induced cytopathogenicity after 3 to 4 days by MTT assay; assay type: functional, organism-based; settings: Reovirus sp., 3651, BHK-21
Method in brief: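 Host cells were seeded in 96-well plates at 3×10^4 cells/well (MDBK) or 5×10^4 cells/well (BHK-21) and grown to confluent monolayers overnight. They were infected at m.o.i. 0.01 in maintenance MEM with 0.5% inactivated FBS. Serial compound dilutions were added after 1 h. Viability was read by MTT after 3–4 days at 37 °C. EC50 was taken by linear regression against untreated controls. Mean of three determinations.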

[3] = Cytotoxicity against human MRC5 cells after 96 hrs by MTT assay; assay type: cell-based
Method in brief: (§1)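 Cells were seeded at 1×10^5 cells/mL: leukaemia/lymphoma lines in RPMI-1640, solid tumour and fibroblast lines in specific media, all with 10% FCS. Serial compound dilutions were applied for 96 h at 37 °C, 5% CO2, under conditions allowing controls at least three rounds of multiplication. Viability was read by MTT. CC50 by linear regression. Mean of three determinations.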

[4] = Inhibition of HCV1b BK 6xHis-tagged recombinant NS5B Cdelta 21 RNA dependent RNA polymerase expressed in Escherichia coli (DE3) using GTP as substrate preincubated for 30 mins before substrate addition measured after 120 mins by fluorescence assay; design: species or system Hepatitis C virus (isolate BK)
Method in brief: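 His-tagged NS5B (BVDV C-terminal Δ24; HCV1b Δ21) from E. coli Rosetta 2(DE3)pLysS, Ni-NTA purified, 500–600 ng per 20 μL. The template was poly(rC) 10 μg/mL and the primer oligo(rG)12 0.1 μg/mL, with GTP 80 μM. Buffer: 20 mM Tris pH 7.0, 0.5 mM MnCl2 or 5 mM MgCl2, 5% DMSO. Enzyme/drug 30 min at RT, then GTP added; 120 min at 37 °C (BVDV) or 25 °C (HCV). Read-out was dsRNA dye fluorescence (ex 480/em 520). IC50 from dose–response fits.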

SK-MES-1 = assay: Cytotoxicity against human SKMES1 cells after 96 hrs by MTT assay; assay type: functional; settings: SK-MES-1, 96 h; method in brief: as §1

O=[N+]([O-])c1ccc(-c2nc3cc4cccnc4c(Cl)c3[nH]2)cc1
CC50 [1]: 12 µM
pEC50 (Human alphaherpesvirus 1): 4.36
pEC50 [2]: < 4.00
pEC50 (Reovirus sp.): < 4.00
CC50 at 96 h [3]: > 100 µM
pIC50 [4]: 5.10
CC50 (SK-MES-1): > 100 µM
